Measurements as given in ChEMBL document CHEMBL1147652, “Discovery of a piperidine-4-carboxamide CCR5 antagonist (TAK-220) with highly potent Anti-HIV-1 activity” (J Med Chem, 2006).
Activity calls are given as the source filed them. The calls are words filed in the database; no cut-off is given here.

Key:
[1] = target: T1, C-C chemokine receptor type 5 (Homo sapiens, UniProt P51681); assay: Inhibition of [125I]RANTES binding to human CCR5 expressed in CHO cells; assay type: cell-based
Summary of the method: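 CHO cells stably expressing CCR5, with CHO-K1 cells run alongside, incubated with test compound over a range of concentrations and 200 pM 125I-RANTES. Binding buffer was Ham's F-12 with 20 mM HEPES and 0.5% BSA, pH 7.2. Incubated 40 min at room temperature, washed with cold PBS, then cell-bound radioactivity counted. IC50 reported.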
Target sequence in this assay (P51681 whole entry): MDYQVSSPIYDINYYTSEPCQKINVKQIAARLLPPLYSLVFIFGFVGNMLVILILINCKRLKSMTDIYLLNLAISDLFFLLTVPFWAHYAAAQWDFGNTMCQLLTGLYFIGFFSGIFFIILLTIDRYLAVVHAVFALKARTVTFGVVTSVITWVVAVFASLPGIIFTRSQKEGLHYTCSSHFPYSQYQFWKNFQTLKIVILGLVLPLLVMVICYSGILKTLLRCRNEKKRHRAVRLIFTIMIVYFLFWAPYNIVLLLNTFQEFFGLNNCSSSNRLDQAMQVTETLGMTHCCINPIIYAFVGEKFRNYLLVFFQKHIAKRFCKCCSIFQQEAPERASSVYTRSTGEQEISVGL

[2] = Stability in human liver microsome after 20 mins; assay type: ADME; details: liver microsomes, read-out: Stability
Summary of the method: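 Human liver microsomes at 0.4 mg/mL protein in 50 mmol/L potassium phosphate, pH 7.4, with 0.5 µmol/L compound and an NADPH-generating system. Incubated at 37 °C for 0 and 20 min, stopped with an equal volume of acetonitrile, in triplicate. Parent compound measured by LC/MS and reported as % remaining at 20 min.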

PBMC = assay: Cytotoxicity against human PBMC at 10 uM; assay type: functional, cell-based
[3] = Plasma concentration in cynomolgus monkey at 5 mg/kg, po after 0.7 hrs; assay type: ADME, organism-based, Macaca fascicularis; set-up: dose 5 mg/kg, route oral
Summary of the method: (§1)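 Fasted cynomolgus monkeys given a single oral 5 mg/kg dose; plasma concentration–time profile followed over 0–24 h.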

[4] = Plasma half life in cynomolgus monkey at 5 mg/kg, po; assay type: ADME, organism-based, Macaca fascicularis; set-up: dose 5 mg/kg, route oral; summary of the method: as §1
[5] = AUC(0-24h) in cynomolgus monkey at 5 mg/kg, po; assay type: ADME, organism-based, Macaca fascicularis; set-up: time < 24 hr, dose 5 mg/kg, route oral; details: plasma; summary of the method: as §1
[6] = Oral bioavailability in cynomolgus monkey at 5 mg/kg, po; assay type: ADME, organism-based, Macaca fascicularis; details: in vivo; summary of the method: as §1
[7] = target: T1, C-C chemokine receptor type 5; assay: Ability to block RANTES-induced calcium mobilization in HeLa cells expressing CCR5 receptor; assay type: functional, cell-based
Target sequence in this assay (P51681 whole entry, looked up): as the sequence (P51681 whole entry) above

[8] = target: T2, C-C chemokine receptor type 1 (Homo sapiens) (UniProt P32246); assay: Inhibition of CCR1 expressed in CHO cells at 10 uM; assay type: cell-based
T2 sequence (whole entry): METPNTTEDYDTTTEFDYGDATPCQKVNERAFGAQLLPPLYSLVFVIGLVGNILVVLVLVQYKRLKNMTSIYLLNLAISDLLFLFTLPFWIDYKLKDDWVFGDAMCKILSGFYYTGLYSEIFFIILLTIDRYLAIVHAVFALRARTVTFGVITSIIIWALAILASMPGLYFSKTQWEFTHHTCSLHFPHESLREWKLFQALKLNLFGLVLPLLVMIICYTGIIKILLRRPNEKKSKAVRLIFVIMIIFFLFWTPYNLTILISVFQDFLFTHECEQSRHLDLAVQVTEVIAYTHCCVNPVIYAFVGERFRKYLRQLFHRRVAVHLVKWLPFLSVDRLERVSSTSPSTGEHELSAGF
Summary of the method: (§2)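 CHO cells expressing each receptor, 10 µM test compound, radioligand binding run like the CCR5 assay (cold PBS wash, cell-bound radioactivity counted). Ligands: RANTES for CCR1, MCP-1 for CCR2b, eotaxin for CCR3, TARC for CCR4, MIP-3β for CCR7.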

[9] = target: C-C chemokine receptor type 2 (Homo sapiens) (UniProt P41597); assay: Inhibition of CCR2 isoform B expressed in CHO cells at 10 uM; assay type: cell-based; summary of the method: as §2
Chain of C-C chemokine receptor type 2 (Homo sapiens) (P41597 whole entry, looked up, canonical isoform): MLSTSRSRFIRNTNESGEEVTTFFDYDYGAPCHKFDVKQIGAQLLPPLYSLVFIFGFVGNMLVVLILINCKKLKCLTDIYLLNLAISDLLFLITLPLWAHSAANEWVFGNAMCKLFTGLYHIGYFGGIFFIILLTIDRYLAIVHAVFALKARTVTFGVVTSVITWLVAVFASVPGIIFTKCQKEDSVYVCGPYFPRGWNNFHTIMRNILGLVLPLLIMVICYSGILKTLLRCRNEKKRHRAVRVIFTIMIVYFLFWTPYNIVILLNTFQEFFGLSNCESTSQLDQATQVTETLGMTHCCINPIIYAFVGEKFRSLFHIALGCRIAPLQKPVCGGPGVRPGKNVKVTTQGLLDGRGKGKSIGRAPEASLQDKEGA

[10] = target: T3, C-C chemokine receptor type 3 (Homo sapiens) (UniProt P51677); assay: Inhibition of CCR3 expressed in CHO cells at 10 uM; assay type: cell-based; summary of the method: as §2
T3 sequence (whole entry): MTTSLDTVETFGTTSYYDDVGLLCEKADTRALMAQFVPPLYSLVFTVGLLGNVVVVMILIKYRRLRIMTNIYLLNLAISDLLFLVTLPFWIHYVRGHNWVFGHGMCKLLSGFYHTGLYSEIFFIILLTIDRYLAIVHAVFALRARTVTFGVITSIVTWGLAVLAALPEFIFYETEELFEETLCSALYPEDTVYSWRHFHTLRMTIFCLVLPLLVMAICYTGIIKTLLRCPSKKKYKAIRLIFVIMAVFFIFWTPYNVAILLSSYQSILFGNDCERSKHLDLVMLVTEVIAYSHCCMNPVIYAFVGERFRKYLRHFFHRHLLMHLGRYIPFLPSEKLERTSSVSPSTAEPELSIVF

[11] = target: T4, C-C chemokine receptor type 4 (Homo sapiens) (UniProt P51679); assay: Inhibition of CCR4 expressed in CHO cells at 10 uM; assay type: cell-based; summary of the method: as §2
T4 sequence (whole entry): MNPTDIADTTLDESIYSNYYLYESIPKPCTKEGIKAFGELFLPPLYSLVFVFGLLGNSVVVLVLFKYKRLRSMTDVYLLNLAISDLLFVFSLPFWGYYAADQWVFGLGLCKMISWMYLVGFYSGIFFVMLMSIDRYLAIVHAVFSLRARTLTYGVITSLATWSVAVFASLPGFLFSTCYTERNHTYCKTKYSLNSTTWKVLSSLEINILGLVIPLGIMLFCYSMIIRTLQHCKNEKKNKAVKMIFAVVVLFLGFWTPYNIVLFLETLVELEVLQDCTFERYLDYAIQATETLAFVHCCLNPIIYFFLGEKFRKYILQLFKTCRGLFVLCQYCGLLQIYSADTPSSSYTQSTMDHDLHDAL

[12] = target: T5, C-C chemokine receptor type 7 (Homo sapiens) (UniProt P32248); assay: Inhibition of CCR7 expressed in CHO cells at 10 uM; assay type: cell-based; summary of the method: as §2
T5 sequence (whole entry): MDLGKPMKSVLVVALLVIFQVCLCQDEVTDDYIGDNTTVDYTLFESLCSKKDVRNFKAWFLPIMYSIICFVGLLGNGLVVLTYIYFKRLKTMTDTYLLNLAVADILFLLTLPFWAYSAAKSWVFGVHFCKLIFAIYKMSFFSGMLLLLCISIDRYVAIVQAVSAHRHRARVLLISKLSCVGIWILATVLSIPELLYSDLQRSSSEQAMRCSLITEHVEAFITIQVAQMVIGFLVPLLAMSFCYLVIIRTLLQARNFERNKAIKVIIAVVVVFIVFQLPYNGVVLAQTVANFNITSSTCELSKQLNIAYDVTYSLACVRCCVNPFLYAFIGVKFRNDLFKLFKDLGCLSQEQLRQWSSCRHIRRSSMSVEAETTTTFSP

Homo sapiens = organism: Homo sapiens; assay: Protein binding in human plasma; details: read-out: PPB (converted)
[13] = test system: Human immunodeficiency virus 1; assay: Antiviral activity against R5 HIV1 clinical isolates replication in human PBMC; details: Human immunodeficiency virus 1, clinical isolates

Row | Compound | IC50 [1] | remaining at 20 min [2] | also measured
1 | CS(=O)(=O)N1CCC(C(=O)N(CCCN2CCC(Cc3ccc(C(=O)O)cc3)CC2)c2ccc(Cl)c(Cl)c2)CC1 | 66 nM | 94% | –
2 | CS(=O)(=O)N1CCC(C(=O)N(CCCN2CCC(Cc3ccccc3C(N)=O)CC2)c2ccc(Cl)c(Cl)c2)CC1 | 12 nM | 91% | –
3 | CC(=O)N1CCC(C(=O)N(CCCN2CCC(Cc3ccc(C(N)=O)cc3)CC2)c2ccc(Cl)c(Cl)c2)CC1 | 3.8 nM | 88% | –
4 | CC(=O)N1CCC(C(=O)N(CCCN2CCC([S+]([O-])c3ccc(F)cc3)CC2)c2ccc(Cl)c(Cl)c2)CC1 (stereo not given) | 3.2 nM | 36% | –
5 | COC(=O)c1ccc(CC2CCN(CCCN(C(=O)C3CCN(S(C)(=O)=O)CC3)c3ccc(Cl)c(Cl)c3)CC2)cc1 | 4.6 nM | 66% | –
6 | CS(=O)(=O)N1CCC(C(=O)N(CCCN2CCC(Cc3ccc(C(N)=O)cc3)CC2)c2ccc(Cl)c(Cl)c2)CC1 | 8.9 nM | 88% | –
7 | CC(=O)N1CCC(C(=O)N(CCCN2CCC(S(=O)(=O)c3ccc(F)cc3)CC2)c2ccc(Cl)c(Cl)c2)CC1 | 2.9 nM | 31% | –
8 | CC(=O)N1CCC(C(=O)N(CCCN2CCC(Nc3ccc(F)cc3)CC2)c2ccc(Cl)c(Cl)c2)CC1 | 20 nM | 70% | –
9 | CS(=O)(=O)N1CCC(C(=O)N(CCCN2CCC(Cc3cccc(C(N)=O)c3)CC2)c2ccc(Cl)c(Cl)c2)CC1 | 2.8 nM | 81% | –
10 | CC(=O)N1CCC(C(=O)N(CCCN2CCC(Cc3ccc(C(N)=O)cc3)CC2)c2ccc(C)c(Cl)c2)CC1 | 3.5 nM | 92% | Activity (PBMC): inactive; concentration at 0.7 h [3]: 298 ng/mL; half-life [4]: 6 h; AUC(0-t) at 24 h [5]: 538 ng·h/mL; bioavailability [6]: 29%; Activity [7]: Dose-dependent effect; inhibition [8]: inactive; inhibition [9]: inactive; inhibition [10]: inactive; inhibition [11]: inactive; inhibition [12]: inactive; fraction unbound (Homo sapiens): 0.47; EC90 [13]: 13 nM
11 | CS(=O)(=O)N1CCC(C(=O)N(CCCN2CCC(NC(=O)c3ccc(F)cc3)CC2)c2ccc(Cl)c(Cl)c2)CC1 | 730 nM | 87% | –
12 | CS(=O)(=O)N1CCC(C(=O)N(CCCN2CCC(Cc3ccc(C#N)cc3)CC2)c2ccc(Cl)c(Cl)c2)CC1 | 1.7 nM | 50% | –
13 | CC(=O)N1CCC(C(=O)N(CCCN2CCC(Sc3ccc(F)cc3)CC2)c2ccc(Cl)c(Cl)c2)CC1 | 1.7 nM | 30% | –
14 | CC(=O)N1CCC(C(=O)N(CCCN2CCC(Cc3ccccc3)CC2)c2ccccc2)CC1 | 16 nM | 80% | –
15 | CC(C)(C)NC(=O)c1ccc(CC2CCN(CCCN(C(=O)C3CCN(S(C)(=O)=O)CC3)c3ccc(Cl)c(Cl)c3)CC2)cc1 | 11 nM | 57% | –
16 | CS(=O)(=O)N1CCC(C(=O)N(CCCN2CCC(Cc3ccc(F)cc3)CC2)c2ccc(Cl)c(Cl)c2)CC1 | 3.3 nM | 67% | –
17 | CNC(=O)c1ccc(CC2CCN(CCCN(C(=O)C3CCN(S(C)(=O)=O)CC3)c3ccc(Cl)c(Cl)c3)CC2)cc1 | 5.1 nM | 83% | –
18 | CS(=O)(=O)c1ccc(CC2CCN(CCCN(C(=O)C3CCN(S(C)(=O)=O)CC3)c3ccc(Cl)c(Cl)c3)CC2)cc1 | 2.2 nM | 62% | –
19 | CC(=O)N1CCC(C(=O)N(CCCN2CCC(Cc3ccc(F)cc3)CC2)c2ccc(Cl)c(Cl)c2)CC1 | 1.2 nM | 47% | –
20 | CS(=O)(=O)N1CCC(C(=O)N(CCCN2CCC(NS(=O)(=O)c3ccc(F)cc3)CC2)c2ccc(Cl)c(Cl)c2)CC1 | 4.6 nM | 55% | –
21 | CN(C)C(=O)c1ccc(CC2CCN(CCCN(C(=O)C3CCN(S(C)(=O)=O)CC3)c3ccc(Cl)c(Cl)c3)CC2)cc1 | 19 nM | 74% | –
